Reference: ChEMBL document CHEMBL1142242, “Indanylacetic acid derivatives carrying 4-thiazolyl-phenoxy tail groups, a new class of potent PPAR alpha/gamma/delta pan agonists: synthesis, structure-activity relationship, and in vivo efficacy” (J Med Chem, 2007)
The source made the active and inactive calls. The rule behind the calls is not given here.

Assays:
[1] = molecular target: T1, Peroxisome proliferator-activated receptor gamma (Mus musculus, UniProt P37238); assay: Agonist activity at PPAR gamma in mouse 3T3L1 cells assessed as increase in insulin receptor by IRBA; assay type: functional, cell-based, 3T3-L1
T1 sequence (P37238 whole entry): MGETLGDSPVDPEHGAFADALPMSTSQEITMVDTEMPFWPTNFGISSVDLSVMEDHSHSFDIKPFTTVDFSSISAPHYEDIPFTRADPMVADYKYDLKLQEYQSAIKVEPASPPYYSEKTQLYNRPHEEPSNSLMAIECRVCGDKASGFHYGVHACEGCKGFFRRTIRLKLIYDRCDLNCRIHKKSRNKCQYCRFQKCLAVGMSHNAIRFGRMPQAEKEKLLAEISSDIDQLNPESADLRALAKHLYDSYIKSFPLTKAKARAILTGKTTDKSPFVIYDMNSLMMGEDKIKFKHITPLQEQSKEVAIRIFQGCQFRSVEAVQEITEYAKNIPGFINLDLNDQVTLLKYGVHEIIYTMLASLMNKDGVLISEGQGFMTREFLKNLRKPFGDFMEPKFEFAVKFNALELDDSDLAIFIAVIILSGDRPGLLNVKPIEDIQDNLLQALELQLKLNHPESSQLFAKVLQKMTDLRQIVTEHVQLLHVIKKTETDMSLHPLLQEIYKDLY

[2] = molecular target: T2, Peroxisome proliferator-activated receptor delta (Homo sapiens, UniProt Q03181); assay: Agonist activity at human PPAR delta by FRET assay; assay type: functional
T2 sequence (Q03181 whole entry): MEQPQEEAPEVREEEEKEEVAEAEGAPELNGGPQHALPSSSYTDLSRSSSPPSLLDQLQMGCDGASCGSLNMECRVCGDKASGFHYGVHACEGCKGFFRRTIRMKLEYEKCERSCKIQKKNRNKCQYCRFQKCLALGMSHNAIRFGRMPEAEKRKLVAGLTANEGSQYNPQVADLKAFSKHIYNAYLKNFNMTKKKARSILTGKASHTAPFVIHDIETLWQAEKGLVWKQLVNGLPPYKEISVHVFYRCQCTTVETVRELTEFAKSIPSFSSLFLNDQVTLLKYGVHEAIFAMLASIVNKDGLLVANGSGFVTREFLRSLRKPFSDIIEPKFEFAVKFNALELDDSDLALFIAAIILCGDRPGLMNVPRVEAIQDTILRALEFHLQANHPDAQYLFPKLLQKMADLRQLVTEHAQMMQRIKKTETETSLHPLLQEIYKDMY

[3] = molecular target: T3, Peroxisome proliferator-activated receptor alpha (Homo sapiens, UniProt Q07869); assay: Agonist activity at human PPAR alpha by FRET assay; assay type: functional
T3 sequence (Q07869 whole entry): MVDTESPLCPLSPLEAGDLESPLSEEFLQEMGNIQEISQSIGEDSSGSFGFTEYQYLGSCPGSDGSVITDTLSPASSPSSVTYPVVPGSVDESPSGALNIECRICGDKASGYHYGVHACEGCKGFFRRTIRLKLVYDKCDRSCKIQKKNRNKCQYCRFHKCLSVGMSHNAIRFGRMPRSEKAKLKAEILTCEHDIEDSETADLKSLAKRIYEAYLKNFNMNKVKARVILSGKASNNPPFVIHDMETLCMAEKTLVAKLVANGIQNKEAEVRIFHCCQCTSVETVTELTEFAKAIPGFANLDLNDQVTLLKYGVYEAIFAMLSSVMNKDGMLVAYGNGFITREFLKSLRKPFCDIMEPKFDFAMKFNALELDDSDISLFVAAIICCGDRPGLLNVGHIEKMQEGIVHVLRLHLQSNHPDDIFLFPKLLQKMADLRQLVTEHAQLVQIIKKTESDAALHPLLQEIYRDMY
Summary of the method: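 Human PPARα ligand binding domain (GST-tagged) association with biotin-labeled co-activator CBP; Eu-labeled anti-GST antibody and streptavidin-APC; incubated 2 h at rt in buffer with or without compound; fluorescence read at 615 or 655 nm emission, 340 nm excitation.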

[4] = system: Mus musculus; assay: Increase of plasma HDLc level in female human apoA1 transgenic mouse at 10 mg/kg; assay type: functional, organism-based; parameters: dose 10 mg/kg
Summary of the method: (§1)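 hApoA1 transgenic mice, 6 weeks old at purchase, grouped by equal baseline plasma triglyceride; oral dosing once daily for 7 days in 0.5% methylcellulose in water; bled ~24 h after last dose; plasma triglyceride and HDLc by autoanalyzer; mean ± SEM, 6-8 mice.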

[5] = system: Mus musculus; assay: Reduction of plasma triglyceride level in male human apoA1 transgenic mouse at 10 mg/kg; assay type: functional, organism-based; parameters: dose 10 mg/kg; summary of the method: as §1
[6] = system: Mus musculus; assay: Increase of plasma HDLc level in male human apoA1 transgenic mouse at 10 mg/kg; assay type: functional, organism-based; parameters: dose 10 mg/kg; summary of the method: as §1

| SMILES | EC50 [1] [nM] | EC50 [2] [nM] | EC50 [3] [nM] | Activity [4] | Activity [5] | Activity [6] |
| --- | --- | --- | --- | --- | --- | --- |
| CC(=O)c1sc(-c2ccc(OCCCOc3ccc4c(c3)CC[C@H]4CC(=O)O)cc2)nc1C | 480 | 6.9 | 2530 | – | – | – |
| COc1cc(-c2nc(C)c(C(=O)O)s2)ccc1OCCCOc1ccc2c(c1)CC[C@H]2CC(=O)O | 1000 | 28 | 10000 | – | – | – |
| O=C(O)C[C@@H]1CCc2cc(OCCCOc3ccc(-c4ccsc4)cc3)ccc21 | 650 | 5.9 | > 10000 | – | – | – |
| O=C(O)C[C@@H]1CCc2cc(OCCCOc3ccc4c(c3)ONC4(O)C(F)(F)F)ccc21 (some centres not stated) | 5000 | 67 | > 10000 | – | – | – |
| CCCc1cc(-c2nc(C(F)(F)F)cs2)ccc1OCCCOc1ccc2c(c1)CC[C@H]2CC(=O)O | 55 | 3.3 | 197 | – | – | – |
| COc1ccncc1-c1ccc(OCCCOc2ccc3c(c2)CC[C@H]3CC(=O)O)cc1 | 485 | 43 | > 10000 | – | – | – |
| COc1cc(-c2nc3c(s2)CCCC3)ccc1OCCCOc1ccc2c(c1)CC[C@H]2CC(=O)O | 84 | 3.3 | 44 | – | – | – |
| O=C(O)C[C@@H]1CCc2cc(OCCCOc3ccc(OC(F)(F)F)cc3)ccc21 | 1020 | 13 | 6800 | – | – | – |
| COc1cc(C)ccc1OCCCOc1ccc2c(c1)CC[C@H]2CC(=O)O | 1670 | 7.5 | > 10000 | – | – | – |
| CCCc1cc(-c2nc(C)c(C(=O)O)s2)ccc1OCCCOc1ccc2c(c1)CC[C@H]2CC(=O)O | 238 | 46 | 1690 | – | – | – |
| CCCc1cc(-c2nc(CC)cs2)ccc1OCCCOc1ccc2c(c1)CC[C@H]2CC(=O)O | 45 | 11 | 147 | – | – | – |
| CCCc1cc(-c2nc(OC(C)C)cs2)ccc1OCCCOc1ccc2c(c1)CC[C@H]2CC(=O)O | 45 | 2.3 | 47 | – | – | – |
| O=C(O)C[C@@H]1CCc2cc(OCCCOc3ccc(-c4cccnc4)cc3)ccc21 | 550 | 2.3 | 1690 | – | – | – |
| Cc1nc(-c2ccc(OCCCOc3ccc4c(c3)CC[C@H]4CC(=O)O)cc2)sc1C | 280 | 2.9 | 1250 | – | – | – |
| O=C(O)C[C@@H]1CCc2cc(OCCCOc3ccc(-c4nc5c(s4)CCC5)cc3)ccc21 | 1200 | 1.3 | 112 | – | – | – |
| CCCc1c(OCCCOc2ccc3c(c2)CC[C@H]3CC(=O)O)ccc2[nH]ccc12 | 460 | 6.2 | > 10000 | – | – | – |
| COc1csc(-c2ccc(OCCCOc3ccc4c(c3)CC[C@H]4CC(=O)O)cc2)n1 | 300 | 1.3 | 5800 | – | – | – |

| SMILES | EC50 [1] [nM] | EC50 [2] [nM] | EC50 [3] [nM] | Activity [4] | Activity [5] | Activity [6] |
| --- | --- | --- | --- | --- | --- | --- |
| COc1cc(-c2nc(C)c(C(C)=O)s2)ccc1OCCCOc1ccc2c(c1)CC[C@H]2CC(=O)O | 49 | 3.4 | 560 | – | – | – |
| CCc1ccc(OCCCOc2ccc3c(c2)CC[C@H]3CC(=O)O)cc1 | 6200 | 8.9 | 1980 | – | – | – |
| O=C(O)C[C@@H]1CCc2cc(OCCCOc3ccccc3)ccc21 | > 10000 | 44 | > 10000 | – | – | – |
| CCCc1cc(-c2nc(OCC)cs2)ccc1OCCCOc1ccc2c(c1)CC[C@H]2CC(=O)O | 41 | 2 | 105 | – | – | – |
| COc1ncc(-c2ccc(OCCCOc3ccc4c(c3)CC[C@H]4CC(=O)O)cc2)c(OC)n1 | 300 | 5.6 | > 10000 | – | – | – |
| Cc1noc2c(C)c(OCCCOc3ccc4c(c3)CC[C@H]4CC(=O)O)ccc12 | 290 | 8.1 | > 10000 | – | – | – |
| O=C(O)C[C@@H]1CCc2cc(OCCCOc3ccc4cc[nH]c4c3)ccc21 | > 10000 | 19 | > 10000 | – | – | – |
| COc1cc(-c2nc(OC(C)C)cs2)ccc1OCCCOc1ccc2c(c1)CC[C@H]2CC(=O)O | 44 | 3 | 180 | – | – | – |
| O=C(O)C[C@@H]1CCc2cc(OCCCOc3ccc4cnoc4c3)ccc21 | > 10000 | 828 | > 10000 | – | – | – |
| COc1cc(-c2nc(C(F)(F)F)cs2)ccc1OCCCOc1ccc2c(c1)CC[C@H]2CC(=O)O | 327 | 2.9 | 437 | – | – | – |
| Cc1coc2cc(OCCCOc3ccc4c(c3)CC[C@H]4CC(=O)O)ccc12 | 1950 | 8 | > 10000 | – | – | – |
| Cc1cc(SCc2sc(-c3ccc(C(F)(F)F)cc3)nc2C)ccc1OCC(=O)O | – | – | – | Active | Dose-dependent effect | Dose-dependent effect |
| O=C(O)C[C@@H]1CCc2cc(OCCCOc3ccc4ncoc4c3)ccc21 | > 10000 | 130 | > 10000 | – | – | – |
| CCOc1nc(-c2ccc(OCCCOc3ccc4c(c3)CC[C@H]4CC(=O)O)c(OC)c2)sc1CC | 362 | 5.4 | 520 | – | – | – |
| Cc1cccc(OCCCOc2ccc3c(c2)CC[C@H]3CC(=O)O)c1 | 8000 | 56 | > 10000 | – | – | – |
| CCCc1cc(-c2nc(C(C)(C)C)cs2)ccc1OCCCOc1ccc2c(c1)CC[C@H]2CC(=O)O | 18 | 11 | 87 | – | – | – |
| CCCc1cc(-c2nc3c(s2)CCC3)ccc1OCCCOc1ccc2c(c1)CC[C@H]2CC(=O)O | 94 | 3.5 | 328 | – | – | – |
